This sample holds only a part of the variants without activity. Some results are limits rather than exact numbers.

From the RNAGym collection of RNA variant scans (doi:10.1126/science.aae0568) come the findings set out here.

Sequences and labels used below:
B1: tRNA (parent)
chain: GUUCCGUUGGCGUAAUGGUAACGCGUCUCCCUCCUAAGGAGAAGACUGCGGGUUCGAGUCCCGUACGGAACG

The data set covers variants of B1. Nature of the data set: yeast fitness relative to wild type (ratio to wild type); higher = fitter; tRNA-Arg(CCU), competitive growth, 37 C, YPD. In short, it runs like this:
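Genotype frequency changes were the basis for Darwinian fitness relative to wild type. The frequencies came from 100-nucleotide paired-end sequencing of gene amplicons from the start population and each end population of pooled yeast strains with tRNA-Arg(CCU) gene variants at the native locus. Competition ran in YPD at 37°C for 24 hours in six replicates, genotypes needed ≥ 100 starting reads, and estimates < 0.5 were set to 0.5.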
On to GUUCUGUUGGCGUAAUGGUAACCCGUCUCCCUCCUAAGGAGAAGACUGCGGGUUCGAGUCCCGUACGGCACG [C5U G23C A69C], for which the yeast fitness was not above 0.5.

For the variant GUUCUGUUGGCGUAAUGGUAACACGUCUCCCUCCUAAGGAGAAGAGUGGGGGUUCGAGUCCCGUACGGAACG [C5U G23A C46G C49G], the yeast fitness was not above 0.5.

Regarding GUUCUGUUGGCGUAAUGGUAACACGUGUCCGUCCUAAGGAGAAGACUGCCGGUUCGACUCCCGUACGGAACG [C5U G23A C27G C31G G50C G58C], the yeast fitness turned out to be 0.557.

With GUUCUGUUGGCGUAAUGGUAACGCCUGUCCCUCCUAAGGAGAAGACUGCGGGUUCGAGUCCCGUACGGAACG [C5U G25C C27G], the yeast fitness is not above 0.5.

In the case of GUUCUGUUGGCGUAAUGGUAACGCGUCUCCCUCCUAAGAAGAAGACUGCGUGUUCGACUCCCGUACGGAACG [C5U G39A G51U G58C], the yeast fitness was not above 0.5.

As for GUUCUGUUGGCGUAAUGGUAACGCGUCUCCCUCCUAAGGAAAAGACUGCGGGUUCGAGUCCCGUACGGACCG [C5U G41A A70C], the yeast fitness turned out to be 0.695.

Consider GUUCUGUUGGCGUAAUGGUAACGCGUCUCCCUCCUAAGGAGAAAACUGCGGGUUCGAGUCCCGUACGAAACG [C5U G44A G68A], for which the yeast fitness turned out to be 0.522.

For GUUCUGUUGGCGUAAUGGUAACGCAUCUCCCUCCUAAGGAGAAGACUGCGGGUUCGAGUCCCGUACGGCACG [C5U G25A A69C], the yeast fitness came to 0.728.

As to GUUCUGUUGGCGUAAUGGUAACGCGUCUCCCUCCUAAGAAGAAGACUGCGGGUUUGAGUCCCGUACGGAACG [C5U G39A C55U], the yeast fitness was determined as 0.614.

Turning to GUUCUGUUGGCGUAAUGGUAACACGUCUCCUUCCUAAGGAGAAGACUGCGGGUUCGAGUCCCGUGCGGAACG [C5U G23A C31U A65G], the yeast fitness was not above 0.5.

For the variant GUUCUGUUGGCGUAAUGGUAACGCAUCUCCCUCCUAAGGAGAAGACUGCGCGUUCCAGUCCCGUACGGUACG [C5U G25A G51C G56C A69U], the yeast fitness was not above 0.5.

Turning to GUUCUGUUGGCGUAAUGGUAACGCGUCUCCCUCCUAAGAAGAAGACUGCGGGUUCGAGUCCCGUACGGCACG [C5U G39A A69C], the yeast fitness stood at 0.647.

GUUCUGUUGGCGUAAUGGUAACGCGUCUCCCUCCUAAGGAAAAGACUGCGGGUUCCAGUCCGGUACGCAACG [C5U G41A G56C C62G G68C]: the yeast fitness is not above 0.5.

In the case of GUUCUGUUGGCGUAAUGGUAACGCCUCUCCCUCCUAAGGAGAAGACUGCGGGUUCGAGUCCCGUACGGAACG [C5U G25C], the yeast fitness came to 0.997.

For GUUCUGUUGGCGUAAUGGUAACGCAUCUCCCUCCUAAGGAGAAGACUGCGGGUUCGAGUCCCGUACGGAACG [C5U G25A], the yeast fitness was 0.891.

Regarding GUUCUGUUGGCGUAAUGGUAACCCGUCUCCCUCCUAAGGAGAAGACUGCGGGUUCGAGUCCCGUACGGAACG [C5U G23C], the yeast fitness stood at 0.644.

For the variant GUUCUGUUGGCGUAAUGGUAACACGUCUCCCUCCUAAGGAGAAGACUGCGGGUUCGAGUCCCGUACGGAACG [C5U G23A], the yeast fitness was 0.742.

On to GUUCUGUUGGCGUAAUGCUAACGCGUCUCCCUCCUAAGGAGAAGACUGCGGGUUCGAGUCUCGUACGGAACG [C5U G18C C61U], for which the yeast fitness turned out to be 0.565.

As to GUUCUGUUGGCGUAAUGGUAACGCGUCUCCCUCCUAAGCAGAAGACUGCGGGUUCGAGAGCCGUACGGAACG [C5U G39C U59A C60G], the yeast fitness is not above 0.5.

On to GUUCUGUUGGCGUAAUGGUAACGCAUCUCCCUCCUAUGGCGAAGACUGCGGGUUCGAGUCACGUACGGAACG [C5U G25A A37U A40C C61A], for which the yeast fitness is not above 0.5.

As to GUUCUGUUGGCGUAAUGCUAAUGCGUCUCCCUCCUAAGGAGAAGACUGCAGCUUCGAGUCCCGUACGGAACG [C5U G18C C22U G50A G52C], the yeast fitness was not above 0.5.

Regarding GUUCUGUUGGCGUAAUGCUAACGCGUCCCCCUCCUAAGGAGAAGACUGCGGGUUCGAGUCCCAUACGGAACG [C5U G18C U28C G63A], the yeast fitness was not above 0.5.

As for GUUCUGUUGGCGUAAUGGUAACGCGUCUCCCUCCUAAGGAAAAGAACGCGGGUUCGAGUCCCGUACGGAACG [C5U G41A C46A U47C], the yeast fitness stood at 0.568.

For the variant GUUCUGUUGGCGUAAUGGUAACGCAUCUCCCUCCUAAGGAGAAGACUGCGGGUUCGAGUCCCGUACGGACCG [C5U G25A A70C], the yeast fitness is 0.796.

Turning to GUUCUGUUGGCGUAAUGGUAACGCGUCUCCCUCCUAAAGAGAAGACUGCGGGUUCGAGUCCCGUACGGAACG [C5U G38A], the yeast fitness was found to be 1.03.

As to GUUCUGUUGGCGUAAUGGUAACACGUCUCCCUCCUAAGGAGAAGACUGCGGGUUCGAGUCCGGUACGGAACG [C5U G23A C62G], the yeast fitness is 0.538.

In the case of GUUCUGUUGGCGUAAUGGUAACGCGUCUCCCUCCUAACCGGAAAAGUGCGGAUUCGAGGCCCGUACGGAACG [C5U G38C G39C A40G G44A C46G G52A U59G], the yeast fitness was not above 0.5.

Regarding GUUCUGUUGGCGUAAUGGUAACGCGUCUCCCUCCUAAGGAACAGACUGCCGGUUCGAGUCCCGUACGGAGCG [C5U G41A A42C G50C A70G], the yeast fitness worked out at 0.535.

On to GUUCUGUUGGCGUAAUGGUAACGCGUCUCCCUCCUAAGAAGAAGACUGCGGGUUCGCGUCCCGUACGGAACG [C5U G39A A57C], for which the yeast fitness was 0.656.

As for GUUCUGUUGGCGUAAUGGUAACGCGUCUCCCUCCUAACGAGAAGAUUGCGGGUUCGAGUUCCGUACGGAACG [C5U G38C C46U C60U], the yeast fitness was not above 0.5.

Regarding GUUCUGUUGGCGUAAUGGUAACGCCUCUCCCUCCUAAGGAGUAGACUGCGGGUUCGAGUCCGGUACGGAACG [C5U G25C A42U C62G], the yeast fitness was not above 0.5.

With GUUCUGUUGGCGUAAUGGUAACGCGUCUCCCUCCUAAGGAAAAGACUGUGGGUUCGAGUCCCGUGUGGAACG [C5U G41A C49U A65G C66U], the yeast fitness is not above 0.5.

In the case of GUUCUGUUGGCGUAAUGGUAACACGUCUCCCUCCUGAGGAGAAGACUGCGGGUUCGAGUCCCGUACGGAACG [C5U G23A A36G], the yeast fitness was 0.618.

In the case of GUUCUGUUGGCGUAAUGGUAACGCAUCUCCCUCCUAAGGCGAAGACUGCGGGUUCGAGUCCCGUACGGAACG [C5U G25A A40C], the yeast fitness was not above 0.5.

For the variant GUUCUGUUGGCGUAAUGGUAACGCCUCUCCCUCCUAAGGAGAAGACUGAGGGUUCCAGUCCGGUACGGAACG [C5U G25C C49A G56C C62G], the yeast fitness is not above 0.5.

For GUUCUGUUGGCGUAAUGGUAACGCGUCUCCCUCCUAACGAGCAGACUGCGGGUUCGAGUCCCAUACGGAACG [C5U G38C A42C G63A], the yeast fitness is not above 0.5.

For GUUCUGUUGGCGUAAUGGUAACGCGUCUCCCUCCUAAAGAGGAGACUGCGGGUUCGAGUCCCGUACGGAACG [C5U G38A A42G], the yeast fitness worked out at 0.605.

GUUCUGUUGGCGUAAUGGUAACACGUCUCCCUCCAAAGGAGAAGACUGCGGGUUCGAGUCCCGUACGGAACG [C5U G23A U35A]: the yeast fitness was not above 0.5.
